{
  "source": "ChEMBL document CHEMBL1149704",
  "about": "“Virtual screening application of a model of full-length HIV-1 integrase complexed with viral DNA” (Bioorg Med Chem Lett, 2007)",
  "key": {"[1]": {"molecular_target": "T1, Human immunodeficiency virus type 1 integrase (Human immunodeficiency virus 1, UniProt Q7ZJM1)", "T1 sequence (Q7ZJM1 whole entry)": "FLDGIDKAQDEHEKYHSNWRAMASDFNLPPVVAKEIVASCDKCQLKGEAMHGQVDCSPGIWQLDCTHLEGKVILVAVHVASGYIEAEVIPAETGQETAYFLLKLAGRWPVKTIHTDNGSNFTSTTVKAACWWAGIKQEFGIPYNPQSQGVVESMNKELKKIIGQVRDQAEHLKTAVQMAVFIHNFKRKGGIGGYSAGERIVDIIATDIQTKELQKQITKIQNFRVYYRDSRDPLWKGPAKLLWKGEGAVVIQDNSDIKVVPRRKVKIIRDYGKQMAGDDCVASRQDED", "assay": "Inhibition of HIV1 integrase by BioVeris assay", "outline": "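Electrochemiluminescent high-throughput screen measuring HIV-1 integrase strand transfer in the presence of Mg2+, with ruthenium-labelled reagents.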"}, "[2]": {"molecular_target": "T1, Human immunodeficiency virus type 1 integrase", "assay": "Inhibition of HIV1 integrase 3' processing activity", "outline": "(§1)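 Hits from the electrochemiluminescent screen were confirmed in a gel-based assay with Mg2+. IC50 values were determined separately for 3'-processing and strand transfer.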"}, "[3]": {"molecular_target": "T1, Human immunodeficiency virus type 1 integrase", "assay": "Inhibition of HIV1 integrase strand transfer activity", "outline": "as §1"}},
  "data": [
    {"compound": "O=C(O)CCC(=O)Nc1ccccc1-c1ccccc1NC(=O)CCC(=O)O", "values": [
      {"measurement": "IC50", "setting": "[1]", "value": 37, "unit": "µM"},
      {"measurement": "IC50", "setting": "[2]", "value": "> 333", "unit": "µM"},
      {"measurement": "IC50", "setting": "[3]", "value": "> 333", "unit": "µM"}
    ]},
    {"compound": "C=C(NNC(=O)c1c[nH]c2ccccc12)c1cccc(NC(=O)CCCC(=O)O)c1", "values": [
      {"measurement": "IC50", "setting": "[1]", "value": 141, "unit": "µM"},
      {"measurement": "IC50", "setting": "[2]", "value": 120, "unit": "µM"},
      {"measurement": "IC50", "setting": "[3]", "value": 70, "unit": "µM"}
    ]},
    {"compound": "C=C(NNC(=O)C1CC1c1ccccc1)c1cccc(NC(=O)C2CCCCC2C(=O)O)c1", "note": "(stereo unspecified)", "values": [
      {"measurement": "IC50", "setting": "[1]", "value": 113, "unit": "µM"},
      {"measurement": "IC50", "setting": "[2]", "value": 65, "unit": "µM"},
      {"measurement": "IC50", "setting": "[3]", "value": 49, "unit": "µM"}
    ]},
    {"compound": "Cc1[nH]nc(O)c1CC(=O)N/N=C/c1ccccc1OCC(=O)O", "values": [
      {"measurement": "IC50", "setting": "[1]", "value": 580, "unit": "µM"},
      {"measurement": "IC50", "setting": "[2]", "value": 121, "unit": "µM"},
      {"measurement": "IC50", "setting": "[3]", "value": 54, "unit": "µM"}
    ]},
    {"compound": "Cc1n[nH]c(O)c1C(c1ccc(-c2ccc(Cl)c(C(=O)O)c2)o1)c1c(O)n[nH]c1C", "values": [
      {"measurement": "IC50", "setting": "[1]", "value": 121, "unit": "µM"},
      {"measurement": "IC50", "setting": "[2]", "value": 87, "unit": "µM"},
      {"measurement": "IC50", "setting": "[3]", "value": 57, "unit": "µM"}
    ]},
    {"compound": "C=C(NNC(=O)C(C)Oc1ccccc1Cl)c1cccc(NC(=O)C2CCCCC2C(=O)O)c1", "note": "(stereo unspecified)", "values": [
      {"measurement": "IC50", "setting": "[1]", "value": 182, "unit": "µM"},
      {"measurement": "IC50", "setting": "[2]", "value": "> 333", "unit": "µM"},
      {"measurement": "IC50", "setting": "[3]", "value": "> 333", "unit": "µM"}
    ]},
    {"compound": "CC(C)n1nc(C(=O)NN/C(=C/CC(=O)O)c2ccc(Br)cc2)c2ccccc2c1=O", "values": [
      {"measurement": "IC50", "setting": "[1]", "value": 670, "unit": "µM"},
      {"measurement": "IC50", "setting": "[2]", "value": 295, "unit": "µM"}
    ]},
    {"compound": "C=C(NNC(=O)Cc1ccc(O)cc1)c1ccc(NC(=O)CCC(=O)O)cc1", "values": [
      {"measurement": "IC50", "setting": "[1]", "value": 292, "unit": "µM"},
      {"measurement": "IC50", "setting": "[2]", "value": 204, "unit": "µM"},
      {"measurement": "IC50", "setting": "[3]", "value": 114, "unit": "µM"}
    ]},
    {"compound": "O=C(O)COc1ccccc1/C=N/NC(=O)CSc1nc2ccccc2[nH]1", "values": [
      {"measurement": "IC50", "setting": "[1]", "value": 780, "unit": "µM"},
      {"measurement": "IC50", "setting": "[2]", "value": 155, "unit": "µM"},
      {"measurement": "IC50", "setting": "[3]", "value": 120, "unit": "µM"}
    ]}
  ]
}
